# ChEMBL document CHEMBL5724801, “EUbOPEN Chemogenomics Library - Multiplex” (2024)
# “And” between values parts separate entries of the source, which are not always exact repeats. Equal entries are not always repeated.
# Test system: U2OS
# Test: Multiplex assay against U2OS
# Type: toxicity, cell-based
# Settings: human
# Method in brief: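 Live cells carried four stains from seeding: Hoechst33342, BioTracker Green Microtubule Cytoskeleton Dye, MitoTracker Red and Annexin V Alexa Fluor 680. They were imaged on a CQ1 microscope at 37°C and 5% CO2 after compound addition. Using CellPathfinder machine-learning gating, cells were split into Hoechst high-intensity objects or normal cells, normal cells into healthy, pyknosed or fragmented nuclei, and pyknosed cells into mitotic or apoptotic; tubulin, mitochondrial-mass and membrane-permeability phenotypes are per cents of healthy-nucleus cells.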
# [1] = 12 h, 1 µM, compound concentration 1 uM
# [2] = 12 h, 10 µM, compound concentration 10 uM
# [3] = 24 h, 1 µM, compound concentration 1 uM
# [4] = 24 h, 10 µM, compound concentration 10 uM
# [5] = 48 h, 1 µM, compound concentration 1 uM
# [6] = 48 h, 10 µM, compound concentration 10 uM
compound,measurement,setting,value
COc1ccc2nc3ccc(OC)cc3c(SCCCN)c2c1.Cl,Population Apoptotic (%),[1],33.33% and 48.15%
same,Population Fragmented Nuclei (%),[1],5.01% and 5.7%
same,Population Healthy Nuclei (%),[1],88.22% and 80.31%
same,Population Hoechst High Intensity Objects (%),[1],0%
same,Population Membrane Permeable-Phenotype (%),[1],0.85% and 1.94%
same,Population Mitochondria Different-Phenotype (%),[1],0% and 12.26%
same,Population Mitotic Cells (%),[1],66.67% and 51.85%
same,Population Normal (%),[1],100%
same,Population Pyknosed Nuclei (%),[1],6.77% and 13.99%
same,Population Tubulin-Different-Phenotype (%),[1],1.14% and 0%
same,Total Cell Count,[1],399 and 193
same,Population Apoptotic (%),[2],50% and 100%
same,Population Fragmented Nuclei (%),[2],77.73% and 91.54%
same,Population Healthy Nuclei (%),[2],21.48% and 8.25%
same,Population Hoechst High Intensity Objects (%),[2],8.43% and 7.62%
same,Population Normal (%),[2],91.57% and 92.38%
same,Population Pyknosed Nuclei (%),[2],0.79% and 0.21%
same,Population Tubulin-Different-Phenotype (%),[2],28.57% and 40.17%
same,Total Cell Count,[2],1388 and 1535
same,Population Apoptotic (%),[3],29.73% and 51.52%
same,Population Fragmented Nuclei (%),[3],3.05% and 1.4%
same,Population Healthy Nuclei (%),[3],89.9% and 83.18%
same,Population Hoechst High Intensity Objects (%),[3],0%
same,Population Membrane Permeable-Phenotype (%),[3],0.85% and 2.81%
same,Population Mitochondria Different-Phenotype (%),[3],0% and 7.3%
same,Population Mitotic Cells (%),[3],70.27% and 48.48%
same,Population Normal (%),[3],100%
same,Population Pyknosed Nuclei (%),[3],7.05% and 15.42%
same,Population Tubulin-Different-Phenotype (%),[3],1.06% and 1.69%
same,Total Cell Count,[3],525 and 214
same,Population Apoptotic (%),[4],50% and 78.57%
same,Population Fragmented Nuclei (%),[4],75.02% and 91.84%
same,Population Hoechst High Intensity Objects (%),[4],12.85% and 7.48%
same,Population Mitotic Cells (%),[4],50% and 21.43%
same,Population Normal (%),[4],87.15% and 92.52%
same,Population Pyknosed Nuclei (%),[4],0.64% and 0.94%
same,Population Tubulin-Different-Phenotype (%),[4],6.62% and 18.52%
same,Total Cell Count,[4],1424 and 1617
same,Population Apoptotic (%),[5],46.15% and 46.51%
same,Population Fragmented Nuclei (%),[5],3.96% and 4.36%
same,Population Healthy Nuclei (%),[5],90.62% and 82.24%
same,Population Hoechst High Intensity Objects (%),[5],0%
same,Population Membrane Permeable-Phenotype (%),[5],1.03% and 0.76%
same,Population Mitochondria Different-Phenotype (%),[5],0% and 2.65%
same,Population Mitotic Cells (%),[5],53.85% and 53.49%
same,Population Normal (%),[5],100%
same,Population Pyknosed Nuclei (%),[5],5.42% and 13.4%
same,Population Tubulin-Different-Phenotype (%),[5],0.8% and 1.52%
same,Total Cell Count,[5],960 and 321
same,Population Apoptotic (%),[6],45% and 53.85%
same,Population Fragmented Nuclei (%),[6],69.73% and 94.1%
same,Population Hoechst High Intensity Objects (%),[6],23.54% and 11.4%
same,Population Mitotic Cells (%),[6],55% and 46.15%
same,Population Normal (%),[6],76.46% and 88.6%
same,Population Pyknosed Nuclei (%),[6],2.07% and 0.82%
same,Population Tubulin-Different-Phenotype (%),[6],6.23% and 18.52%
same,Total Cell Count,[6],1266 and 1798
COc1ccc2c(c1)C(C(=O)N(Cc1ccc(N(C)C)cc1)c1ccc(C(C)C)cc1)CCC2.Cl (stereo unspecified),Population Apoptotic (%),[1],70%
same,Population Fragmented Nuclei (%),[1],36% and 17%
same,Population Healthy Nuclei (%),[1],54% and 73%
same,Population Hoechst High Intensity Objects (%),[1],4% and 3%
same,Population Membrane Permeable-Phenotype (%),[1],8% and 9%
same,Population Mitochondria Different-Phenotype (%),[1],5% and 3%
same,Population Mitotic Cells (%),[1],29% and 30%
same,Population Normal (%),[1],95% and 96%
same,Population Pyknosed Nuclei (%),[1],9% and 8%
same,Population Tubulin-Different-Phenotype (%),[1],4% and 2%
same,Total Cell Count,[1],264 and 122
same,Population Apoptotic (%),[2],38% and 60%
same,Population Fragmented Nuclei (%),[2],27% and 16%
same,Population Healthy Nuclei (%),[2],50% and 60%
same,Population Hoechst High Intensity Objects (%),[2],4%
same,Population Membrane Permeable-Phenotype (%),[2],73% and 43%
same,Population Mitochondria Different-Phenotype (%),[2],55% and 73%
same,Population Mitotic Cells (%),[2],61% and 40%
same,Population Normal (%),[2],95%
same,Population Pyknosed Nuclei (%),[2],22% and 23%
same,Population Tubulin-Different-Phenotype (%),[2],80% and 58%
same,Total Cell Count,[2],224 and 113
same,Population Apoptotic (%),[3],75% and 100%
same,Population Fragmented Nuclei (%),[3],27% and 18%
same,Population Healthy Nuclei (%),[3],61% and 73%
same,Population Hoechst High Intensity Objects (%),[3],4% and 2%
same,Population Membrane Permeable-Phenotype (%),[3],5%
same,Population Mitochondria Different-Phenotype (%),[3],4% and 1%
same,Population Mitotic Cells (%),[3],24% and 0%
same,Population Normal (%),[3],95% and 97%
same,Population Pyknosed Nuclei (%),[3],11% and 7%
same,Population Tubulin-Different-Phenotype (%),[3],4% and 2%
same,Total Cell Count,[3],273 and 146
same,Population Apoptotic (%),[4],71% and 86%
same,Population Fragmented Nuclei (%),[4],25% and 20%
same,Population Healthy Nuclei (%),[4],50% and 57%
same,Population Hoechst High Intensity Objects (%),[4],2% and 9%
same,Population Membrane Permeable-Phenotype (%),[4],54% and 45%
same,Population Mitochondria Different-Phenotype (%),[4],42% and 53%
same,Population Mitotic Cells (%),[4],28% and 13%
same,Population Normal (%),[4],97% and 90%
same,Population Pyknosed Nuclei (%),[4],24% and 22%
same,Population Tubulin-Different-Phenotype (%),[4],49% and 48%
same,Total Cell Count,[4],224 and 115
same,Population Apoptotic (%),[5],80% and 93%
same,Population Fragmented Nuclei (%),[5],21% and 17%
same,Population Healthy Nuclei (%),[5],65% and 73%
same,Population Hoechst High Intensity Objects (%),[5],2% and 3%
same,Population Membrane Permeable-Phenotype (%),[5],10% and 6%
same,Population Mitochondria Different-Phenotype (%),[5],5% and 4%
same,Population Normal (%),[5],97% and 96%
same,Population Pyknosed Nuclei (%),[5],13% and 8%
same,Population Tubulin-Different-Phenotype (%),[5],3% and 2%
same,Total Cell Count,[5],369 and 203
same,Population Apoptotic (%),[6],73% and 92%
same,Population Fragmented Nuclei (%),[6],21% and 26%
same,Population Healthy Nuclei (%),[6],47% and 49%
same,Population Hoechst High Intensity Objects (%),[6],3% and 8%
same,Population Membrane Permeable-Phenotype (%),[6],43%
same,Population Mitochondria Different-Phenotype (%),[6],26% and 36%
same,Population Normal (%),[6],96% and 91%
same,Population Pyknosed Nuclei (%),[6],30% and 24%
same,Population Tubulin-Different-Phenotype (%),[6],31% and 42%
same,Total Cell Count,[6],265 and 126
